Reference: ChEMBL document CHEMBL4351010, “Design, synthesis and biological evaluation of 2-hydrazinyladenosine derivatives as A2A adenosine receptor ligands” (Eur J Med Chem, 2019)

Experiments:
Adenosine receptor A2a [1] = target: T1, Adenosine receptor A2a (Homo sapiens, UniProt P29274); test: Displacement of [3H]CGS21680 from human cloned adenosine receptor A2A expressed in HEK-293 cell membrane incubated for 60 mins by microbeta counting method; assay type: cell membranes
In short: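 Compounds tested as 10-point three-fold dilution series. Incubation 60 min at 27°C. Bound ligand separated by GF/B filtration, scintillation counted. Mean ± SEM of duplicates.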

Adenosine receptor A2a [2] = target: T1, Adenosine receptor A2a; test: Agonist activity at human adenosine receptor A2A expressed in HEK293 cells assessed as cAMP accumulation incubated for 30 mins by Eu-cAMP tracer-based Envision plate reader analysis; assay type: functional, cell-based
In short: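 Intact HEK-293 cells stably expressing human A2A receptor, detached with Versene, resuspended at 300 cells/well in HBSS/HEPES/BSA buffer pH 7.4 with rolipram. Compounds given as 11-point three-fold DMSO dilution series.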

Homo sapiens = species: Homo sapiens; test: Selectivity index, ratio of Ki for human cloned adenosine receptor A1 expressed in CHO-K1 cell membrane to Ki for human cloned adenosine receptor A2A expressed in HEK293 cell membrane incubated for 60 mins by microbeta counting method; assay type: cell-based
In short: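 Ratio Ki(A1)/Ki(A2A). […] Both assays incubated 60 min at 27°C and read by filtration scintillation counting. Ki values from Cheng–Prusoff conversion.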

Adenosine receptor A1 [3] = target: T2, Adenosine receptor A1 (Homo sapiens, UniProt P30542); test: Displacement of [3H]DPCPX from human cloned adenosine receptor A1 expressed in CHO-K1 cell membranes incubated for 60 mins by microbeta counting method
T2 sequence (P30542 whole entry): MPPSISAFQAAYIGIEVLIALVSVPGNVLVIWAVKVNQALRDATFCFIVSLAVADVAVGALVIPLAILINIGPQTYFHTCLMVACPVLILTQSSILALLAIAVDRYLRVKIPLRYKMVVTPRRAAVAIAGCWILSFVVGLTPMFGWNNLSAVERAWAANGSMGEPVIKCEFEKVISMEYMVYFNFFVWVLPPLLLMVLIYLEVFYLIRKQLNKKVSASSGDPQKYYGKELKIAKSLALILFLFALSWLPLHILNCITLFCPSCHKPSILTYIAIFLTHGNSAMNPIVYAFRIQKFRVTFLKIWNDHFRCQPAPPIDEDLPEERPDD
In short: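 Radioligand [3H]DPCPX at 5 nM. Compounds tested as 10-point three-fold dilution series. Incubation 60 min at 27°C. Read-out by GF/B filtration and scintillation counting. Ki obtained from IC50 by Cheng–Prusoff (Kd 2.28 nM). Mean ± SEM of duplicates.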

[4] = target: T3, Adenosine receptor A1 (Homo sapiens) (UniProt P30542); test: Displacement of [3H]DPCPX from human cloned adenosine receptor A1 expressed in CHO-K1 cell membranes at 1 uM incubated for 60 mins by microbeta counting method relative to control
T3 sequence (whole entry): T2 sequence (P30542 whole entry)
In short: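 Human A1 CHO-K1 membranes in Tris-HCl pH 7.4/MgCl2/EDTA buffer with adenosine deaminase. Radioligand [3H]DPCPX at 5 nM. Single compound concentration of 1 μM. Incubation 60 min at 27°C. Filtration then scintillation counting. Result is percent displacement of specific binding.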

Adenosine receptor A1 [5] = target: T2, Adenosine receptor A1; test: Displacement of [3H]CPX from human adenosine receptor A1 expressed in CHO-K1 cell membranes incubated for 2 hrs by radioligand competitive binding analysis
Adenosine receptor A2a [6] = target: T1, Adenosine receptor A2a; test: Displacement of [3H]CGS21680 from human cloned adenosine receptor A2A expressed in HEK-293 cell membrane at 1 uM incubated for 60 mins by microbeta counting method relative to control; assay type: cell membranes
In short: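 Human A2A HEK-293 membranes in Tris-HCl pH 7.4/MgCl2/EDTA buffer with adenosine deaminase. […] Single compound concentration of 1 μM. Incubation 60 min at 27°C. Filtration then scintillation counting. Result is percent displacement of specific binding.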

T1 sequence (P29274 whole entry): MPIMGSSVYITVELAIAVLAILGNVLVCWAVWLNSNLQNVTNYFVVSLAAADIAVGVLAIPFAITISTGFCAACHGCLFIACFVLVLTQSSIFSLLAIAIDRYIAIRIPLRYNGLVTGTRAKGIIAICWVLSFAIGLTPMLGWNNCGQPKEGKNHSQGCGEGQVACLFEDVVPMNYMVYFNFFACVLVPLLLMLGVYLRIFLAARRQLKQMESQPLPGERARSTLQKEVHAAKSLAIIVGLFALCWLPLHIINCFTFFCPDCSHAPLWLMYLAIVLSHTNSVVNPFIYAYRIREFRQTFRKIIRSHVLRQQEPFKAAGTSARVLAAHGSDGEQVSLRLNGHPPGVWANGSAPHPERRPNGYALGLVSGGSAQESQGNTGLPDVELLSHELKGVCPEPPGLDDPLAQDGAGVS

Row | Compound | Ki (Adenosine receptor A2a [1]) [nM] | EC50 (Adenosine receptor A2a [2]) [nM] | Ratio Ki (Homo sapiens) | Ki (Adenosine receptor A1 [3]) [nM] | inhibition [4] [%] | Ki (Adenosine receptor A1 [5]) [µM] | inhibition (Adenosine receptor A2a [6]) [%]
1 | Nc1nc(N/N=C/C2CCCC2)nc2c1ncn2[C@@H]1O[C@H](CO)[C@@H](O)[C@H]1O | 4.1 | 4.34 | 1.4 | 5.6 |  |  | 
2 | Nc1nc(N/N=C/c2ccc(Br)cn2)nc2c1ncn2[C@@H]1O[C@H](CO)[C@@H](O)[C@H]1O | 239 |  | 0.02 | 4.7 |  |  | 
3 | COc1cc(/C=N/Nc2nc(N)c3ncn([C@@H]4O[C@H](CO)[C@@H](O)[C@H]4O)c3n2)ccc1OCc1ccccc1 |  |  | 91 | 9140 |  |  | 
4 | N#Cc1ccc(/C=N/Nc2nc(N)c3ncn([C@@H]4O[C@H](CO)[C@@H](O)[C@H]4O)c3n2)cc1 | 8.5 | 15.3 | 0.5 | 4.1 |  |  | 
5 | Nc1nc(N/N=C/c2ccc(N3CCOCC3)cc2)nc2c1ncn2[C@@H]1O[C@H](CO)[C@@H](O)[C@H]1O |  |  | 0.003 | 2.5 |  |  | 
6 | Nc1nc(N/N=C/c2cncs2)nc2c1ncn2[C@@H]1O[C@H](CO)[C@@H](O)[C@H]1O | 71 |  | 0.31 | 22 |  |  | 
7 | Nc1nc(N/N=C/c2ccc[nH]2)nc2c1ncn2[C@@H]1O[C@H](CO)[C@@H](O)[C@H]1O | 8.3 | 8.52 | 0.96 | 8 |  |  | 
8 | Nc1nc(N/N=C/c2ccc(-c3ccccn3)cc2)nc2c1ncn2[C@@H]1O[C@H](CO)[C@@H](O)[C@H]1O |  |  | 36 | 7540 |  |  | 
9 | CCCOc1ccc(/C=N/Nc2nc(N)c3ncn([C@@H]4O[C@H](CO)[C@@H](O)[C@H]4O)c3n2)cc1 | 224 |  | 66 | > 10000 | 7 |  | 
10 | CCN(CC)c1ccc(/C=N/Nc2nc(N)c3ncn([C@@H]4O[C@H](CO)[C@@H](O)[C@H]4O)c3n2)cc1 | 6.4 | 17.9 | > 1000 | > 10000 | 0 |  | 
11 | CNC(=O)c1cnn(-c2nc(N)c3ncn([C@@H]4O[C@H](CO)[C@@H](O)[C@H]4O)c3n2)c1 [REGADENOSON ANHYDROUS] |  |  |  |  |  | > 16.5 | 
12 | Nc1nc(N/N=C/c2ccc(N3CCCC3)cc2)nc2c1ncn2[C@@H]1O[C@H](CO)[C@@H](O)[C@H]1O | 6620 |  | 0.00077 | 5.1 |  |  | 
13 | CC(/C=N/Nc1nc(N)c2ncn([C@@H]3O[C@H](CO)[C@@H](O)[C@H]3O)c2n1)Cc1ccc(C(C)C)cc1 (some centres not stated) | 6.3 | 1.38 | 1430 | 9500 |  |  | 
14 | Nc1nc(N/N=C/c2ccc(C(F)(F)F)cc2)nc2c1ncn2[C@@H]1O[C@H](CO)[C@@H](O)[C@H]1O |  |  | 0.6 | 37 |  |  | 
15 | COc1ccc(/C=N/Nc2nc(N)c3ncn([C@@H]4O[C@H](CO)[C@@H](O)[C@H]4O)c3n2)cn1 | 1450 |  | 0.0018 | 2.6 |  |  | 
16 | Nc1nc(N/N=C/c2ccc(N(c3ccccc3)c3ccccc3)cc2)nc2c1ncn2[C@@H]1O[C@H](CO)[C@@H](O)[C@H]1O |  |  | > 1000 | > 10000 | 0 |  | 
17 | CC(=O)Nc1ccc(/C=N/Nc2nc(N)c3ncn([C@@H]4O[C@H](CO)[C@@H](O)[C@H]4O)c3n2)cc1 |  |  | > 1000 | > 10000 | 0 |  | 

Row | Compound | Ki (Adenosine receptor A2a [1]) [nM] | EC50 (Adenosine receptor A2a [2]) [nM] | Ratio Ki (Homo sapiens) | Ki (Adenosine receptor A1 [3]) [nM] | inhibition [4] [%] | Ki (Adenosine receptor A1 [5]) [µM] | inhibition (Adenosine receptor A2a [6]) [%]
18 | Nc1nc(N/N=C/c2ccc(Cl)c(C(F)(F)F)c2)nc2c1ncn2[C@@H]1O[C@H](CO)[C@@H](O)[C@H]1O |  |  | > 1000 | > 10000 | 11 |  | 
19 | CSCC/C=N/Nc1nc(N)c2ncn([C@@H]3O[C@H](CO)[C@@H](O)[C@H]3O)c2n1 | > 10000 |  |  | > 10000 | 0 |  | 8
20 | Nc1nc(N/N=C/c2ccc(-c3ccc(Br)cc3)o2)nc2c1ncn2[C@@H]1O[C@H](CO)[C@@H](O)[C@H]1O | > 10000 |  | < 0.001 | 4.5 |  |  | 27
21 | CCCCC/C=C/C=C/C=N/Nc1nc(N)c2ncn([C@@H]3O[C@H](CO)[C@@H](O)[C@H]3O)c2n1 | 17.5 | 10.2 | 0.11 | 2 |  |  | 
22 | N#Cc1ccccc1/C=N/Nc1nc(N)c2ncn([C@@H]3O[C@H](CO)[C@@H](O)[C@H]3O)c2n1 |  |  |  | 2.9 |  |  | 
23 | Nc1nc(N/N=C/c2ccc3ncccc3c2)nc2c1ncn2[C@@H]1O[C@H](CO)[C@@H](O)[C@H]1O | 6.5 | 5.52 | 1.5 | 9.8 |  |  | 
24 | Nc1nc(N/N=C/c2cccc(OCc3ccccc3)c2)nc2c1ncn2[C@@H]1O[C@H](CO)[C@@H](O)[C@H]1O |  |  | 0.075 | 13 |  |  | 
25 | CCCCc1nc(/C=N/Nc2nc(N)c3ncn([C@@H]4O[C@H](CO)[C@@H](O)[C@H]4O)c3n2)c(Cl)[nH]1 | 18 | 1.1 | 0.67 | 12 |  |  | 
26 | CCOc1cc(/C=N/Nc2nc(N)c3ncn([C@@H]4O[C@H](CO)[C@@H](O)[C@H]4O)c3n2)ccc1O |  |  | 5 | 6940 |  |  | 
27 | Nc1nc(N/N=C/c2ccc(-n3ccnc3)cc2)nc2c1ncn2[C@@H]1O[C@H](CO)[C@@H](O)[C@H]1O |  |  | > 1000 | > 10000 | 0 |  | 
28 | Nc1nc(N/N=C/c2ccc(OCc3ccccc3)c(OCc3ccccc3)c2)nc2c1ncn2[C@@H]1O[C@H](CO)[C@@H](O)[C@H]1O |  |  | > 1000 | > 10000 | 0 |  | 
29 | Nc1nc(N/N=C/c2ccc(-c3ccccc3)cc2)nc2c1ncn2[C@@H]1O[C@H](CO)[C@@H](O)[C@H]1O |  |  |  | 7860 |  |  | 
30 | Nc1nc(N/N=C/c2cccnc2Cl)nc2c1ncn2[C@@H]1O[C@H](CO)[C@@H](O)[C@H]1O | 8.7 | 4.6 | 0.53 | 4.6 |  |  | 
31 | Nc1nc(N/N=C/c2ccc(OCc3ccc(F)cc3)cc2)nc2c1ncn2[C@@H]1O[C@H](CO)[C@@H](O)[C@H]1O |  | 4.05 | 12.5 | 70 |  |  | 
32 | Nc1nc(N/N=C/c2ccc(C(F)(F)F)cc2C(F)(F)F)nc2c1ncn2[C@@H]1O[C@H](CO)[C@@H](O)[C@H]1O | 6280 |  | > 1000 | > 10000 | 0 |  | 
33 | COc1cc(/C=N/Nc2nc(N)c3ncn([C@@H]4O[C@H](CO)[C@@H](O)[C@H]4O)c3n2)cc(OC)c1OC | 5490 |  | > 1000 | > 10000 | 0 |  | 
